# Test results taken from ChEMBL document CHEMBL3526088, “The intestine as an important contributor to prasugrel active metabolite formation in vivo” (Drug Metab Dispos, 2011).
# Legend:
# [1] = Drug metabolism in dog intestinal microsomes assessed as R-138727 formation at 1.6 to 200 uM after 15 mins incubation; assay type: ADME, Canis lupus familiaris, Intestine, Microsome; details: 0.25 h
# In short: (§1)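 Preincubated 5 min at 37°C, then R-95913 added (1.6–200 μM final) and incubated 15 min at 37°C, in triplicate. Stopped with methoxyphenacyl bromide and internal standard in acetonitrile, solid-phase extracted, and analysed by HPLC. Michaelis-Menten fit, CLint = Vmax/Km.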
# Liver microsome [2] = assay: Drug metabolism in dog liver microsomes assessed as R-138727 formation at 1.6 to 200 uM after 15 mins incubation; assay type: ADME, Canis lupus familiaris; details: 0.25 h; in short: as §1
# [3] = Drug metabolism in human intestinal microsomes assessed as R-138727 formation at 1.6 to 200 uM after 15 mins incubation; assay type: ADME, Intestine, Microsome; details: 0.25 h; in short: as §1
# Liver microsome [4] = assay: Drug metabolism in human liver microsomes assessed as R-138727 formation at 1.6 to 200 uM after 15 mins incubation; assay type: ADME; details: 0.25 h
# [5] = Drug metabolism in dog intestinal microsomes assessed as R-138727 formation measured per protein at 1.6 to 200 uM after 15 mins incubation; assay type: ADME, Canis lupus familiaris, Intestine, Microsome; details: 0.25 h; in short: as §1
# Liver microsome [6] = assay: Drug metabolism in dog liver microsomes assessed as R-138727 formation measured per protein at 1.6 to 200 uM after 15 mins incubation; assay type: ADME, Canis lupus familiaris; details: 0.25 h; in short: as §1
# [7] = Drug metabolism in human intestinal microsomes assessed as R-138727 formation measured per protein at 1.6 to 200 uM after 15 mins incubation; assay type: ADME, Intestine, Microsome; details: 0.25 h; in short: as §1
# Liver microsome [8] = assay: Drug metabolism in human liver microsomes assessed as R-138727 formation at 1.6 to 200 uM measured per protein after 15 mins incubation; assay type: ADME; details: 0.25 h
# [9] = Intrinsic clearance in dog intestinal microsomes assessed as R-138727 formation measured per protein at 1.6 to 200 uM after 15 mins incubation; assay type: ADME, Canis lupus familiaris, Intestine, Microsome; details: 0.25 h
# In short: (§2)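 Microsomes (1 mg protein/ml; dog intestinal, dog liver or human intestinal) in 43 mM potassium phosphate pH 7.4 with an NADPH-generating system and 5 mM glutathione, in triplicate. After 5 min preincubation at 37°C, R-95913 (1.6–200 µM final) was added for 15 min at 37°C. Product was derivatised with methoxyphenacyl bromide, extracted by SPE and measured by HPLC. Michaelis–Menten fit; CLint = Vmax/Km.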
# Liver microsome [10] = assay: Intrinsic clearance in dog liver microsomes assessed as R-138727 formation measured per protein at 1.6 to 200 uM after 15 mins incubation; assay type: ADME, Canis lupus familiaris; details: 0.25 h; in short: as §2
# [11] = Intrinsic clearance in human intestinal microsomes assessed as R-138727 formation measured per protein at 1.6 to 200 uM after 15 mins incubation; assay type: ADME, Intestine, Microsome; details: 0.25 h; in short: as §2
# Liver microsome [12] = assay: Intrinsic clearance in human liver microsomes assessed as R-138727 formation at 1.6 to 200 uM measured per protein after 15 mins incubation; assay type: ADME; details: 0.25 h
# Canis familiaris [13] = assay: Drug metabolism in beagle dog assessed as product of fraction of intestinal absorption and fraction of compound hydrolysis to R-95913 formation in intestine at 1 mg/kg, intraduodenal; assay type: ADME, organism-based, Canis lupus familiaris; design: dose 1 mg/kg, route intraduodenal; details: in vivo, other
# In short: (§3)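 Male beagle dogs (n = 6, 9–12 kg) with portal- and hepatic-vein cannulas, fasted about 19 h, got 1 mg/kg intraduodenally in 5% N,N-dimethylacetamide–95% PEG 400. Portal, hepatic and jugular blood was drawn into heparin at 1–120 min. Plasma was precipitated with acetonitrile (phenacetin internal standard) and analysed by LC-MS/MS in MRM mode. AUC0–2h was by trapezoidal noncompartmental analysis, mean ± S.D.; availability fractions were calculated from these AUCs.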
# Canis familiaris [14] = assay: Drug metabolism in beagle dog assessed as R-95913 formation in liver at 1 mg/kg, intraduodenal; assay type: ADME, organism-based, Canis lupus familiaris; design: dose 1 mg/kg, route intraduodenal; details: in vivo, other; in short: as §3
# Canis familiaris [15] = assay: Drug metabolism in beagle dog assessed as fraction of compound hydrolysis to R-95913 formation in intestine at 1 mg/kg, intraduodenal; assay type: ADME, organism-based, Canis lupus familiaris; design: dose 1 mg/kg, route intraduodenal; details: in vivo, other; in short: as §3
# Canis familiaris [16] = assay: Drug metabolism in beagle dog assessed as product of fraction of intestinal absorption and fraction of compound hydrolysis to R-138727 formation in intestine at 1 mg/kg, intraduodenal; assay type: ADME, organism-based, Canis lupus familiaris; design: dose 1 mg/kg, route intraduodenal; details: in vivo, other; in short: as §3
# Canis familiaris [17] = assay: Drug metabolism in beagle dog assessed as fraction of compound hydrolysis to R-138727 formation in intestine at 1 mg/kg, intraduodenal; assay type: ADME, organism-based, Canis lupus familiaris; design: dose 1 mg/kg, route intraduodenal; details: in vivo, other; in short: as §3
# Canis familiaris [18] = assay: Drug metabolism in beagle dog assessed as fraction of R-95913 hydrolysis to R-138727 formation at 1 mg/kg, intraduodenal; assay type: ADME, organism-based, Canis lupus familiaris; design: dose 1 mg/kg, route intraduodenal; details: in vivo, other; in short: as §3
# Canis familiaris [19] = assay: Drug metabolism in beagle dog assessed as R-138727 formation in liver at 1 mg/kg, intraduodenal; assay type: ADME, organism-based, Canis lupus familiaris; design: dose 1 mg/kg, route intraduodenal; details: in vivo, other; in short: as §3
compound,measurement,setting,value
O=C1C=C2CN(C(C(=O)C3CC3)c3ccccc3F)CCC2S1 (centres undefined),Km,[1],42.7 µM
same,Km,Liver microsome [2],18.5 µM
same,Km,[3],80.4 µM
same,Km,Liver microsome [4],26 µM
same,Vmax,[5],49.8 pmol/min/mg
same,Vmax,Liver microsome [6],379.9 pmol/min/mg
same,Vmax,[7],89.2 pmol/min/mg
same,Vmax,Liver microsome [8],247 pmol/min/mg
same,CL,[9],1.2 µL/min/mg
same,CLint,Liver microsome [10],20.6 µL/min/mg
same,CL,[11],1.1 µL/min/mg
same,CLH,Liver microsome [12],9.6 µL/min/mg
CC(=O)Oc1cc2c(s1)CCN(C(C(=O)C1CC1)c1ccccc1F)C2 (centres undefined) [PRASUGREL],Fm,Canis familiaris [13],0.8
same,Fm,Canis familiaris [14],0.08
same,Fm,Canis familiaris [15],0.83
same,Fm,Canis familiaris [16],0.13
same,Fm,Canis familiaris [17],0.13
same,Fm,Canis familiaris [18],0.23
same,Fm,Canis familiaris [19],0.75
